Calls of active or inactive are those of the source.
Tests used:
[1] = tested on: Mus musculus; test: Neurotoxicity in albino Swiss CD-1 mouse assessed as motor impairment at 30 mg/kg, ip after 30 mins by rotarod test; assay type: toxicity, organism-based; set-up: dose 30 mg/kg, route intraperitoneal; conditions: in vivo, 0.5 h
How it was run: (§1)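 CD-1 mice trained 3 days on a 2 cm rotarod at 18 rpm, then tested ≥24 h later, 30 min after ip dosing, at 6, 18 and 24 rpm. Failure to stay on for 1 min counted as impairment (fallers/tested; Fisher's exact); mean time on rod also recorded (ANOVA/Dunnett); 8 mice per group.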

[2] = tested on: Mus musculus; test: Neurotoxicity in albino Swiss CD-1 mouse assessed as mean time spent on the rotarod with 24 rpm at 30 mg/kg, ip after 30 mins by rotarod test (reference value: 60.0 +/- 0.0 seconds); assay type: toxicity, organism-based; set-up: dose 30 mg/kg, route intraperitoneal; conditions: in vivo, 0.5 h; how it was run: as §1
[3] = tested on: Mus musculus; test: Neurotoxicity in albino Swiss CD-1 mouse assessed as mean time spent on the rotarod with 18 rpm at 30 mg/kg, ip after 30 mins by rotarod test (reference value: 60.0 +/- 0.0 seconds); assay type: toxicity, organism-based; set-up: dose 30 mg/kg, route intraperitoneal; conditions: in vivo, 0.5 h; how it was run: as §1
[4] = tested on: Mus musculus; test: Neurotoxicity in albino Swiss CD-1 mouse assessed as mean time spent on the rotarod with 6 rpm at 30 mg/kg, ip after 30 mins by rotarod test (reference value: 60.0 +/- 0.0 seconds); assay type: toxicity, organism-based; set-up: dose 30 mg/kg, route intraperitoneal; conditions: in vivo, 0.5 h; how it was run: as §1
[5] = tested on: Mus musculus; test: Antinociceptive activity against formalin-induced inflammatory pain in albino Swiss CD-1 mouse assessed as duration of licking response at 30 mg/kg, ip administered 30 mins prior to formalin challenge measured for 15 to 30 mins (reference value: 111.6 +/- 17.1 seconds); assay type: functional; conditions: route intraperitoneal
How it was run: (§2)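 Male CD-1 mice, 18–25 g, 6–12 per dose; compound suspended in 0.5% methylcellulose, given ip 30 min before 20 µl of 5% formalin intraplantar into right hind paw. Time spent licking the injected paw scored blind at 0–5 min and 15–30 min. Reduction versus vehicle-treated mice; ED50 by log-probit; mean ± SEM, ANOVA/Dunnett or t-test.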

[6] = tested on: Mus musculus; test: Antinociceptive activity against formalin-induced inflammatory pain in albino Swiss CD-1 mouse assessed as duration of licking response at 15 mg/kg, ip administered 30 mins prior to formalin challenge measured for 15 to 30 mins (reference value: 111.6 +/- 17.1 seconds); assay type: functional; conditions: route intraperitoneal; how it was run: as §2
[7] = tested on: Mus musculus; test: Antinociceptive activity against formalin-induced inflammatory pain in albino Swiss CD-1 mouse assessed as duration of licking response at 7.5 mg/kg, ip administered 30 mins prior to formalin challenge measured for 15 to 30 mins (reference value: 111.6 +/- 17.1 seconds); assay type: functional; conditions: route intraperitoneal; how it was run: as §2
[8] = tested on: Mus musculus; test: Antinociceptive activity against formalin-induced inflammatory pain in albino Swiss CD-1 mouse assessed as duration of licking response at 30 mg/kg, ip administered 30 mins prior to formalin challenge measured up to 5 mins (reference value: 55.4 +/- 6.6 seconds); assay type: functional; conditions: route intraperitoneal; how it was run: as §2
[9] = tested on: Mus musculus; test: Antinociceptive activity against formalin-induced inflammatory pain in albino Swiss CD-1 mouse assessed as duration of licking response at 15 mg/kg, ip administered 30 mins prior to formalin challenge measured up to 5 mins (reference value: 55.4 +/- 6.6 seconds); assay type: functional; conditions: route intraperitoneal; how it was run: as §2
[10] = tested on: Mus musculus; test: Antinociceptive activity against formalin-induced inflammatory pain in albino Swiss CD-1 mouse assessed as duration of licking response at 7.5 mg/kg, ip administered 30 mins prior to formalin challenge measured up to 5 mins (reference value: 55.4 +/- 6.6 seconds); assay type: functional; conditions: route intraperitoneal; how it was run: as §2
[11] = tested on: Mus musculus; test: Analgesic activity in albino Swiss CD-1 mouse assessed as reduction in formalin-induced inflammatory pain at 30 mg/kg, ip administered 30 mins prior to formalin challenge measured for 15 to 30 mins relative to control; assay type: functional; set-up: scale not given: the % may be the effect or the level left; conditions: route intraperitoneal; how it was run: as §2
[12] = tested on: Mus musculus; test: Analgesic activity in albino Swiss CD-1 mouse assessed as reduction in formalin-induced inflammatory pain at 15 mg/kg, ip administered 30 mins prior to formalin challenge measured for 15 to 30 mins relative to control; assay type: functional; set-up: scale not given: the % may be the effect or the level left; conditions: route intraperitoneal; how it was run: as §2
[13] = tested on: Mus musculus; test: Analgesic activity in albino Swiss CD-1 mouse assessed as reduction in formalin-induced inflammatory pain at 15 mg/kg, ip administered 30 mins prior to formalin challenge measured up to 5 mins relative to control; assay type: functional; how it was run: as §2
[14] = tested on: Mus musculus; test: Analgesic activity in albino Swiss CD-1 mouse assessed as reduction in formalin-induced inflammatory pain at 7.5 mg/kg, ip administered 30 mins prior to formalin challenge measured up to 5 mins relative to control; assay type: functional; how it was run: as §2
[15] = tested on: Mus musculus; test: Analgesic activity in albino Swiss CD-1 mouse assessed as reduction in formalin-induced inflammatory pain at 30 mg/kg, ip administered 30 mins prior to formalin challenge measured up to 5 mins relative to control; assay type: functional; how it was run: as §2
[16] = tested on: Mus musculus; test: Analgesic activity in albino Swiss CD-1 mouse assessed as reduction in formalin-induced inflammatory pain at 7.5 mg/kg, ip administered 30 mins prior to formalin challenge measured for 15 to 30 mins relative to control; assay type: functional; set-up: scale not given: the % may be the effect or the level left; conditions: route intraperitoneal; how it was run: as §2
[17] = tested on: Mus musculus; test: Analgesic effect in ip dosed albino Swiss CD-1 mouse assessed as inhibition of acetic acid-induced writhing administered 30 mins prior to acetic acid challenge measured for 30 mins; assay type: functional; conditions: albino Swiss CD-1, ip
How it was run: (§3)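 Male CD-1 mice (18–25 g), habituated 30 min in beakers, dosed ip (0.5% methylcellulose, 10 ml/kg) 30 min before ip 0.9% acetic acid in saline (10 ml/kg). Writhes counted for 30 min by blinded observers. Effect is % reduction versus vehicle group; ED50 by log-probit; mean ± SEM.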

[18] = tested on: Mus musculus; test: Analgesic effect in albino Swiss CD-1 mouse assessed as inhibition of acetic acid-induced writhing at 20 mg/kg, ip administered 30 mins prior to acetic acid challenge measured for 30 mins relative to control; assay type: functional; set-up: scale not given: the % may be the effect or the level left; conditions: route intraperitoneal; how it was run: as §3
[19] = tested on: Mus musculus; test: Analgesic effect in albino Swiss CD-1 mouse assessed as inhibition of acetic acid-induced writhing at 15 mg/kg, ip administered 30 mins prior to acetic acid challenge measured for 30 mins relative to control; assay type: functional; set-up: scale not given: the % may be the effect or the level left; conditions: route intraperitoneal; how it was run: as §3
[20] = tested on: Mus musculus; test: Analgesic effect in albino Swiss CD-1 mouse assessed as inhibition of acetic acid-induced writhing at 30 mg/kg, ip administered 30 mins prior to acetic acid challenge measured for 30 mins relative to control; assay type: functional; set-up: scale not given: the % may be the effect or the level left; conditions: route intraperitoneal; how it was run: as §3
[21] = Inhibition of mouse GAT4-mediated [3H]GABA uptake stably transfected in HEK293 cells; assay type: cell-based
[22] = biological target: T1, Sodium- and chloride-dependent GABA transporter 1 (Mus musculus, UniProt P31648); test: Binding affinity to mouse GAT1 stably transfected in HEK293 cells by NO-711 binding assay; assay type: cell-based
[23] = biological target: T1, Sodium- and chloride-dependent GABA transporter 1; test: Inhibition of mouse GAT1-mediated [3H]GABA uptake stably transfected in HEK293 cells; assay type: cell-based
[24] = tested on: Mus musculus; test: Antinociceptive activity in albino Swiss CD-1 mouse assessed as prolongation of latency time at 30 mg/kg, ip administered 30 mins prior to test by hot plate test; assay type: functional, organism-based; set-up: dose 30 mg/kg
How it was run: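 Male CD-1 mice given compound ip in 0.5% methylcellulose 30 min before placement on a plate held at 55–56 °C. Latency to hind-paw licking or jumping timed, 30 s cut-off. Compared with vehicle by ANOVA.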

[25] = tested on: Mus musculus; test: Antinociceptive activity against formalin-induced inflammatory pain in albino Swiss CD-1 mouse assessed as duration of licking response at 30 mg/kg, ip administered 30 mins prior to formalin challenge measured for 15 to 30 mins (reference value: 78.8 +/- 15.9 seconds); assay type: functional; conditions: route intraperitoneal; how it was run: as §2
[26] = tested on: Mus musculus; test: Antinociceptive activity against formalin-induced inflammatory pain in albino Swiss CD-1 mouse assessed as duration of licking response at 30 mg/kg, ip administered 30 mins prior to formalin challenge measured up to 5 mins (reference value: 34.8 +/- 9.4 seconds); assay type: functional; conditions: route intraperitoneal; how it was run: as §2
[27] = tested on: Mus musculus; test: Analgesic effect in albino Swiss CD-1 mouse assessed as inhibition of acetic acid-induced writhing at 7.5 mg/kg, ip administered 30 mins prior to acetic acid challenge measured for 30 mins relative to control; assay type: functional; set-up: scale not given: the % may be the effect or the level left; conditions: route intraperitoneal; how it was run: as §3
[28] = tested on: Mus musculus; test: Analgesic effect in albino Swiss CD-1 mouse assessed as inhibition of acetic acid-induced writhing at 3.75 mg/kg, ip administered 30 mins prior to acetic acid challenge measured for 30 mins relative to control; assay type: functional; set-up: scale not given: the % may be the effect or the level left; conditions: route intraperitoneal; how it was run: as §3
[29] = tested on: Mus musculus; test: Analgesic activity in ip dosed albino Swiss CD-1 mouse assessed as reduction in formalin-induced inflammatory pain administered 30 mins prior to formalin challenge measured for 15 to 30 mins; assay type: functional; conditions: albino Swiss CD-1, ip; how it was run: as §2
[30] = tested on: Mus musculus; test: Analgesic activity in ip dosed albino Swiss CD-1 mouse assessed as reduction in formalin-induced inflammatory pain administered 30 mins prior to formalin challenge measured up to 5 mins; assay type: functional; conditions: albino Swiss CD-1, ip; how it was run: as §2

SMILES | Activity [1] | Time [2] [s] | Time [3] [s] | Time [4] [s] | Time [5] [s] | Time [6] [s] | Time [7] [s] | Time [8] [s] | Time [9] [s] | Time [10] [s] | Activity [11] [%] | Activity [12] [%] | Activity [15] | Activity [16] [%] | ED50 [17] [mg/kg] | Activity [19] [%] | Activity [20] [%] | IC50 [21] [µM] | Ki [22] [µM] | Activity [24] | further results
O=C(NCc1ccc(F)cc1)C(CCO)N1CCC(=C(c2ccccc2)c2ccccc2)CC1 (centres undefined) | Non-toxic | 60 | 60 | 60 | 24 | 17.8 | 30.9 | 58.1 | 50.4 | 59.9 | 78.5 | 84.1 | inactive | 72.3 | 18.1 | 28.9 | 79.4 | 26.3 | 11.5 | inactive | Activity [13]: inactive; Activity [14]: inactive; Activity [18]: 69.9%; IC50 [23]: 9.77 µM
COc1ccc(C(OCCN2CCC[C@H](C(=O)O)C2)(c2ccc(OC)cc2)c2ccc(OC)cc2)cc1 | – | 59 | 56.3 | 59.6 | – | – | – | – | – | – | 39.5 | – | inactive | – | 7.1 | 70.5 | – | – | – | inactive | Time [25]: 47.7 s; Time [26]: 35.6 s; Activity [27]: 62.7%; Activity [28]: 23.3%
O=C(NCc1ccccc1)C(CCO)N1CCC(=C(c2ccccc2)c2ccccc2)CC1 (centres undefined) | Non-toxic | 60 | 60 | 60 | 16.3 | 39.6 | 75.1 | 27.7 | 31 | 39 | 85.4 | 64.5 | – | 32.7 | – | – | 29.8 | 33.1 | 9.12 | inactive | ED50 [29]: 11.1 mg/kg; Activity ([13]; route intraperitoneal): 44%; Activity ([14]; route intraperitoneal): 29.6%; Activity ([15]; route intraperitoneal): 50%; ED50 [30]: 27.1 mg/kg; IC50 [23]: 14.8 µM
